Experimental data reported in ChEMBL document CHEMBL3124841, “Discovery of vinyl sulfones as a novel class of neuroprotective agents toward Parkinson's disease therapy” (J Med Chem, 2014).
Calls of active or inactive are those of the source. The calls are words filed in the database; no cut-off is given here.

Columns and labels:
[1] = molecular target: T1, Nuclear factor erythroid 2-related factor 2 (Mus musculus) (UniProt Q60795); test: Induction of Nrf2-dependent GCLM gene expression in mouse CATH.a cells at 10 uM after 6 hrs by RT-PCR analysis relative to control; format: cell-based
T1 sequence (whole entry): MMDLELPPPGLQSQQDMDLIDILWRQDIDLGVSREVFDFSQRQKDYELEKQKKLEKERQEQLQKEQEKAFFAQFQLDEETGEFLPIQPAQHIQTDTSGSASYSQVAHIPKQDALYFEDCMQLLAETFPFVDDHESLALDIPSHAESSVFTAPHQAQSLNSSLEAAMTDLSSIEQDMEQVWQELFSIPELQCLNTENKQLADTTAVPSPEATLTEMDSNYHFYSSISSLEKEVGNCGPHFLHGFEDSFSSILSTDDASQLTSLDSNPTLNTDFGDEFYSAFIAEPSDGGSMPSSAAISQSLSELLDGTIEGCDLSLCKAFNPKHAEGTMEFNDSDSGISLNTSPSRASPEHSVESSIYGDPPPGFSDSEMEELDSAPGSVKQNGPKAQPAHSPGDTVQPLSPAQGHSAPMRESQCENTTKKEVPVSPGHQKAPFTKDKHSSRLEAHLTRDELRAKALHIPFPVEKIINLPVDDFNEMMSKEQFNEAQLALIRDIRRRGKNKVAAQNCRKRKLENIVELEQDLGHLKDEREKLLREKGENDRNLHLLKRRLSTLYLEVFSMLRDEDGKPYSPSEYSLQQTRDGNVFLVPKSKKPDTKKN
Method in brief: (§1)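 CATH.a cells grown in RPMI 1640 with 8% horse serum and 4% FBS, exposed to graded concentrations for 6 h. mRNA analysed by RT-PCR with gene-specific primers, products run on 1% agarose gel, band densitometry normalized to GAPDH. At least duplicate cultures; fold induction versus untreated control ± SEM.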

[2] = molecular target: T1, Nuclear factor erythroid 2-related factor 2 (Mus musculus); test: Induction of Nrf2-dependent HO1 gene expression in mouse CATH.a cells at 1 to 10 uM after 6 hrs by RT-PCR analysis relative to control; format: cell-based; method in brief: as §1
[3] = molecular target: T1, Nuclear factor erythroid 2-related factor 2 (Mus musculus); test: Induction of Nrf2-dependent NQO1 protein expression in mouse CATH.a cells at 10 uM after 24 hrs by western blot analysis relative to control; format: cell-based
Method in brief: (§2)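 Cells (CATH.a) exposed to graded concentrations for 24 h, lysed in RIPA buffer with protease inhibitors. Equal protein separated on 10% SDS gel, blotted; primary antibodies overnight at 4 °C, HRP secondary, chemiluminescence. Densitometry normalized to β-actin. At least duplicate cultures, fold of untreated control ± SEM.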

[4] = molecular target: T1, Nuclear factor erythroid 2-related factor 2 (Mus musculus); test: Induction of Nrf2-dependent NQO1 gene expression in mouse CATH.a cells at 1 uM after 6 hrs by RT-PCR analysis relative to control; format: cell-based; method in brief: as §1
[5] = molecular target: T1, Nuclear factor erythroid 2-related factor 2 (Mus musculus); test: Activation of Nrf2 in mouse CATH.a cells assessed as increase in total Nrf2 protein level at 1 uM after 24 hrs by western blot analysis; format: cell-based
Method in brief: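 CATH.a cells (RPMI 1640, 8% horse serum, 4% FBS, 37 °C, 5% CO2) exposed to various concentrations for 24 h. Whole-cell lysate in RIPA buffer with protease inhibitors, 10% SDS-PAGE, Nrf2 immunoblot, chemiluminescence, densitometry normalized to β-actin. At least duplicate cultures, averaged, fold of untreated control ± SEM.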

[6] = molecular target: T1, Nuclear factor erythroid 2-related factor 2 (Mus musculus); test: Induction of Nrf2-dependent HO1 protein level in mouse BV-2 cells at 20 uM after 24 hrs by sandwich ELISA; format: cell-based
Method in brief: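 Murine BV-2 microglia in DMEM/10% FBS, 2.0 × 10⁴ cells per well, treated at 20 μM for 24 h in triplicate. Lysates in NP-40 Tris buffer (pH 8.0) diluted tenfold; HO-1 measured by sandwich ELISA with HRP-streptavidin and Amplex Red fluorescence (ex 530/em 590 nm). Expressed as % of 0.04% DMSO vehicle control ± SEM; sulforaphane 5 μM as reference.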

[7] = system: Mus musculus; test: Effect on DAergic neurons in C57Bl/6 mouse SN at 10 mg/kg/day, po for 3 days by immunohistochemistry; format: ADME, organism-based; set-up: route oral; settings: in vivo, 72 h
Method in brief: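 Male C57Bl/6 mice (23−25 g, n = 10/group) dosed orally at 10 mg/kg/day for 3 days, vehicle N-methyl-2-pyrrolidone and 20% Tween 80 in saline. MPTP 4 × 20 mg/kg ip 2 h apart, starting 24 h after first oral dose. Perfusion-fixed 7 days after first MPTP; TH immunostaining, nigral cells counted and striatal fibers densitometered on five sections each, 80 μm apart. Expressed as % vehicle control ± SEM.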

[8] = Cytotoxicity against mouse CATH.a cells assessed as cell viability at 0.1 to 2 uM after 72 hrs by ATP assay; format: cell-based
Method in brief: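 CATH.a cells seeded at 2.4 × 10⁴ cells/well, exposed to the agent alone for 72 h. Viability read as cellular ATP by CellTiter-Glo luminescence (2 min lysis, 10 min room temperature, 1 min read). At least duplicate cultures, percent of untreated control ± SEM.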

[9] = molecular target: T1, Nuclear factor erythroid 2-related factor 2 (Mus musculus); test: Induction of Nrf2-dependent GCLC protein expression in mouse CATH.a cells at 0.1 uM after 24 hrs by western blot analysis; format: cell-based; method in brief: as §2
[10] = molecular target: T1, Nuclear factor erythroid 2-related factor 2 (Mus musculus); test: Induction of Nrf2-dependent GCLC gene expression in mouse CATH.a cells at 0.1 uM after 6 hrs by RT-PCR analysis; format: cell-based; method in brief: as §1
[11] = molecular target: T1, Nuclear factor erythroid 2-related factor 2 (Mus musculus); test: Induction of Nrf2-dependent GCLM protein expression in mouse CATH.a cells at 0.1 uM after 24 hrs by western blot analysis; format: cell-based; method in brief: as §2
[12] = molecular target: T1, Nuclear factor erythroid 2-related factor 2 (Mus musculus); test: Induction of Nrf2-dependent NQO1 protein expression in mouse CATH.a cells at 0.1 uM after 24 hrs by western blot analysis; format: cell-based; method in brief: as §2
[13] = molecular target: T1, Nuclear factor erythroid 2-related factor 2 (Mus musculus); test: Induction of Nrf2-dependent NQO1 gene expression in mouse CATH.a cells at 0.1 uM after 6 hrs by RT-PCR analysis; format: cell-based; method in brief: as §1
[14] = species on record: Mus musculus; test: Neuroprotection against BH4-induced mouse CATH.a cell death assessed as cell viability at >0.1 uM treated for 20 hrs prior to BH4 challenge for 24 hrs by ATP assay; format: functional
Method in brief: (§3)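 CATH.a cells (2.4 × 10⁴/well) pretreated with graded concentrations for 20 h, then challenged with 200 μM BH4 for a further 24 h. Viability as cellular ATP by CellTiter-Glo luminescence. At least duplicate cultures, percent of untreated control ± SEM, compared with BH4-treated cells.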

[15] = species on record: Mus musculus; test: Neuroprotection against BH4-induced mouse CATH.a cell death assessed as cell viability at 0.1 uM treated for 20 hrs prior to BH4 challenge for 24 hrs by LDH activity assay; format: functional
Method in brief: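 CATH.a cells at 2.4 × 10⁴/well given graded concentrations for 20 h, then 200 μM BH4 for an additional 24 h. Medium LDH activity from NADH oxidation with pyruvate, pH 7.4, read at 340 nm over 5 min. At least duplicate cultures, % untreated control ± SEM, compared against BH4-treated group.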

[16] = species on record: Mus musculus; test: Neuroprotection against BH4-induced mouse CATH.a cell death assessed as cell viability at 0.1 uM treated for 20 hrs prior to BH4 challenge for 24 hrs by ATP assay; format: functional; method in brief: as §3
[17] = molecular target: T1, Nuclear factor erythroid 2-related factor 2 (Mus musculus); test: Induction of Nrf2-dependent GCLM protein expression in mouse CATH.a cells after 24 hrs by western blot analysis; format: cell-based; method in brief: as §2

Work on `COc1ccccc1S(=O)(=O)/C=C/c1ccccc1Cl` yielded a fold change (FC) [1] of 2.56, a fold change (FC) [2] of 3 and a fold change (FC) [3] of 4.43. For the same compound, the fold change (FC) [4] was 1.95, the Activity [5] was “Active” and the Activity [6] was 382%. For the same compound, the Activity [7] was “Non-toxic”, the Activity [8] was “Non-toxic” and the Activity [9] was “inactive”. For the same compound, the Activity [10] was “inactive”, the Activity [11] was “inactive” and the Activity [12] was “inactive”. For the same compound, the Activity [13] was “inactive”, the Activity [14] was “Active” and the Activity [15] was “Active”. The Activity [16] was “Active” and the Activity [17] was “Dose-dependent effect”.
